Experimental data from ChEMBL document CHEMBL1212781, “VIM-19, a metallo-beta-lactamase with increased carbapenemase activity from Escherichia coli and Klebsiella pneumoniae” (2010).
Converted amounts (≈) assume the structure as drawn.

Assays:
Assay type in all cases: functional
Escherichia coli [1] = assay: Antimicrobial activity in Escherichia coli DIH-1 expressing beta-lactamase VIM-19 by Etest
Procedure, shortened: (§1)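 MICs read by Etest on Mueller-Hinton agar incubated at 37°C. Susceptibility was categorized according to CLSI guidelines. Transconjugants were obtained in E. coli J53 by liquid mating at 37°C, with selection on agar containing amoxicillin (50 μg/ml) and azide (100 μg/ml).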

Klebsiella pneumoniae [2] = assay: Antimicrobial activity in Klebsiella pneumoniae DIH-2 clinical isolate expressing beta-lactamase VIM-19 by Etest
Escherichia coli [3] = assay: microbe, parasite or virus in culture; settings: TOP10
Escherichia coli [4] = assay: microbe, parasite or virus in culture; settings: TOP10; remark: listed apart in the source
Escherichia coli [5] = assay: microbe, parasite or virus in culture; settings: TOP10; remark: listed apart in the source
Escherichia coli [6] = assay: microbe, parasite or virus in culture; settings: TOP10; remark: listed apart in the source
Escherichia coli [7] = assay: Antimicrobial activity in Escherichia coli J53 transconjugate with Escherichia coli DIH-1 expressing natural plasmid containing beta-lactamase VIM-19
Procedure, shortened: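 Transconjugants came from liquid mating-out at 37°C with azide-resistant E. coli J53 as recipient, selected on agar with amoxicillin (50 μg/ml) plus azide (100 μg/ml). MICs were then read by Etest on Mueller-Hinton agar at 37°C and interpreted per CLSI.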

Escherichia coli [8] = assay: Antimicrobial activity in Escherichia coli TOP10 strain
Procedure, shortened: (§2)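 MICs were determined by Etest on Mueller-Hinton agar plates incubated at 37°C. Susceptibility was interpreted according to CLSI guidelines.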

Escherichia coli [9] = assay: Antimicrobial activity in Escherichia coli J53 strain; procedure, shortened: as §2
Escherichia coli [10] = assay: Antimicrobial activity in Escherichia coli DIH-1 expressing beta-lactamase VIM-19 by Etest in presence of 4 ug/ml clavulanic acid; procedure, shortened: as §1
Klebsiella pneumoniae [11] = assay: Antimicrobial activity in Klebsiella pneumoniae DIH-2 clinical isolate expressing beta-lactamase VIM-19 by Etest in presence of 4 ug/ml clavulanic acid; procedure, shortened: as §1
Escherichia coli [12] = assay: Antimicrobial activity in Escherichia coli TOP10 hourbouring recombinant plasmid VIM-19 by Etest in presence of 4 ug/ml clavulanic acid; procedure, shortened: as §1
Escherichia coli [13] = assay: Antimicrobial activity in Escherichia coli TOP10 hourbouring recombinant plasmid VIM-4 by Etest in presence of 4 ug/ml clavulanic acid; procedure, shortened: as §1
Escherichia coli [14] = assay: Antimicrobial activity in Escherichia coli J53 transconjugate with Escherichia coli DIH-1 expressing natural plasmid containing beta-lactamase VIM-19 in presence of 4 ug/ml clavulanic acid; procedure, shortened: as §1
Escherichia coli [15] = assay: Antimicrobial activity in Escherichia coli TOP10 strain in presence of 4 ug/ml clavulanic acid
Procedure, shortened: (§3)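 MIC by Etest on Mueller-Hinton agar plates at 37°C, with susceptibility interpreted per CLSI guidelines.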

Escherichia coli [16] = assay: Antimicrobial activity in Escherichia coli J53 strain in presence of 4 ug/ml clavulanic acid; procedure, shortened: as §3

| SMILES | MIC (Escherichia coli [1]) | MIC (Klebsiella pneumoniae [2]) | MIC (Escherichia coli [3]) | MIC (Escherichia coli [4]) | MIC (Escherichia coli [5]) | MIC (Escherichia coli [6]) | MIC (Escherichia coli [7]) | MIC (Escherichia coli [8]) | MIC (Escherichia coli [9]) | MIC (Escherichia coli [10]) | MIC (Klebsiella pneumoniae [11]) | MIC (Escherichia coli [12]) | MIC (Escherichia coli [13]) | MIC (Escherichia coli [14]) | MIC (Escherichia coli [15]) | MIC (Escherichia coli [16]) |
| --- | --- | --- | --- | --- | --- | --- | --- | --- | --- | --- | --- | --- | --- | --- | --- | --- |
| C[C@@H](O)[C@H]1C(=O)N2C(C(=O)O)=C(S[C@@H]3CN[C@H](C(=O)Nc4cccc(C(=O)O)c4)C3)[C@H](C)[C@H]12 | 16 µg/mL (≈ 33.6 µM) | 16 µg/mL (≈ 33.6 µM) | 2 µg/mL (≈ 4.21 µM) | 2 µg/mL (≈ 4.21 µM) | 0.125 µg/mL (≈ 0.263 µM) | 0.125 µg/mL (≈ 0.263 µM) | 1.5 µg/mL (≈ 3.15 µM) | 0.006 µg/mL (≈ 0.0126 µM) | 0.006 µg/mL (≈ 0.0126 µM) | – | – | – | – | – | – | – |
| CC1(C)S[C@@H]2[C@H](NC(=O)[C@H](N)c3ccc(O)cc3)C(=O)N2[C@H]1C(=O)O [AMOXICILLIN] | > 512 µg/mL | > 512 µg/mL | > 512 µg/mL | > 512 µg/mL | – | – | > 512 µg/mL | 4 µg/mL (≈ 10.9 µM) | 4 µg/mL (≈ 10.9 µM) | > 512 µg/mL | > 512 µg/mL | > 512 µg/mL | > 512 µg/mL | > 512 µg/mL | 4 µg/mL | 4 µg/mL |
| C[C@H]1[C@H](NC(=O)/C(=N\OC(C)(C)C(=O)O)c2csc(N)n2)C(=O)N1S(=O)(=O)O [AZTREONAM] | 4 µg/mL (≈ 9.19 µM) | – | – | – | – | 0.12 µg/mL (≈ 0.276 µM) | – | – | – | – | – | – | – | – | – | – |
| CO/N=C(\C(=O)N[C@@H]1C(=O)N2C(C(=O)O)=C(COC(C)=O)CS[C@H]12)c1csc(N)n1 [CEFOTAXIME] | > 512 µg/mL | > 512 µg/mL | 64 µg/mL (≈ 141 µM) | 64 µg/mL (≈ 141 µM) | 32 µg/mL (≈ 70.3 µM) | 64 µg/mL (≈ 141 µM) | 64 µg/mL (≈ 141 µM) | 0.12 µg/mL (≈ 0.263 µM) | 0.12 µg/mL (≈ 0.263 µM) | – | – | – | – | – | – | – |
| CO[C@@]1(NC(=O)Cc2cccs2)C(=O)N2C(C(=O)O)=C(COC(N)=O)CS[C@@H]21 [CEFOXITIN] | > 512 µg/mL | > 512 µg/mL | 256 µg/mL (≈ 599 µM) | 256 µg/mL (≈ 599 µM) | 256 µg/mL (≈ 599 µM) | 256 µg/mL (≈ 599 µM) | 256 µg/mL (≈ 599 µM) | 4 µg/mL (≈ 9.36 µM) | 4 µg/mL (≈ 9.36 µM) | – | – | – | – | – | – | – |
| CO/N=C(\C(=O)N[C@@H]1C(=O)N2C(C(=O)[O-])=C(C[n+]3cccc4c3CCC4)CS[C@H]12)c1csc(N)n1 [CEFPIROME] | 32 µg/mL (≈ 62.2 µM) | 64 µg/mL (≈ 124 µM) | 2 µg/mL (≈ 3.89 µM) | 2 µg/mL (≈ 3.89 µM) | 32 µg/mL (≈ 62.2 µM) | 32 µg/mL (≈ 62.2 µM) | 2 µg/mL (≈ 3.89 µM) | 0.06 µg/mL (≈ 0.117 µM) | 0.12 µg/mL (≈ 0.233 µM) | – | – | – | – | – | – | – |
| CC(C)(O/N=C(\C(=O)N[C@@H]1C(=O)N2C(C(=O)[O-])=C(C[n+]3ccccc3)CS[C@H]12)c1csc(N)n1)C(=O)O [CEFTAZIDIME] | > 512 µg/mL | 128 µg/mL (≈ 234 µM) | 32 µg/mL (≈ 58.5 µM) | 32 µg/mL (≈ 58.5 µM) | 512 µg/mL (≈ 937 µM) | 512 µg/mL (≈ 937 µM) | 32 µg/mL (≈ 58.5 µM) | 0.06 µg/mL (≈ 0.11 µM) | 0.06 µg/mL (≈ 0.11 µM) | – | – | – | – | – | – | – |
